Results from different studies.
Each line is one published result; the experiments were not run side by side.
rep main protease: Replicase polyprotein 1ab, main protease (rep, Severe acute respiratory syndrome coronavirus 2, UniProt P0DTD1)
rep methyltransferase: Replicase polyprotein 1ab, methyltransferase (rep, Severe acute respiratory syndrome coronavirus 2, UniProt P0DTD1)
FABP1: Fatty acid-binding protein, liver (FABP1, Homo sapiens, UniProt P07148)

SMILES	target	test	conditions	quantity	result
O=c1c(O)c(-c2ccc(O)cc2)oc2c(O)c(O)cc(O)c12	rep main protease	enzyme activity, inhibitor	with preincubation	IC50	< 10 µM
COc1ncc(-c2ccc3nccc(-c4ccnnc4)c3c2)cc1NS(=O)(=O)c1ccc(F)cc1F	rep methyltransferase	enzyme activity, inhibitor		IC50	~100 µM
CC1(C)O[C@@H]2C[C@H]3[C@@H]4CCC5=CC(=O)C=C[C@]5(C)[C@H]4[C@@H](O)C[C@]3(C)[C@]2(C(=O)CO)O1	rep main protease	enzyme activity, inhibitor		IC50	71.4 µM
COc1cc2c(cc1OC)CN(CCc1ccc(NC(=O)c3cccc4c(=O)c5cccc(OC)c5[nH]c34)cc1)CC2	Histamine H2 receptor (HRH2, Homo sapiens, UniProt P25021)	cell-free assay		Ki	1.1 µM
CC1CC(c2ccc(S(N)(=O)=O)cc2)=NN1c1ccc(C#N)c(Cl)c1 (centres unmarked)	rep methyltransferase	enzyme activity, inhibitor		IC50	> 100 µM
CCOC(=O)c1ccc(OC(=O)CCCCCN=C(N)N)cc1	Kallikrein-12 (Homo sapiens, UniProt Q9UKR0)	enzyme activity, inhibitor		IC50	0.0357 µM
O=C(O)c1cc(O)c(O)c(O)c1	rep main protease	binding, MST		Kd	3.95 µM
NS(=O)(=O)C(F)(F)C(F)(F)C(F)(F)C(F)(F)C(F)(F)C(F)(F)C(F)(F)C(F)(F)F	FABP1	ligand displacement, fluorescence		Kd	5.87 µM
CC(=O)[C@@]1(O)CC[C@H]2[C@@H]3C[C@H](C)C4=CC(=O)C=C[C@]4(C)[C@@]3(F)[C@@H](O)C[C@@]21C	rep main protease	enzyme activity, inhibitor		IC50	60.6 µM
CCNS(=O)(=O)C(F)(F)C(F)(F)C(F)(F)C(F)(F)C(F)(F)C(F)(F)C(F)(F)C(F)(F)F	FABP1	ligand displacement, fluorescence		Kd	16.6 µM
CN1C(=O)/C(=N\Nc2ncc(-c3cc4ccccc4oc3=O)s2)c2cc(Cl)ccc21	Alpha-glucosidase MAL12 (MAL12, Saccharomyces cerevisiae S288c, UniProt P53341)	enzyme activity, inhibitor, absorbance		IC50	112 µM
